ChEMBL document CHEMBL3822412, “Exploiting Protein Conformational Change to Optimize Adenosine-Derived Inhibitors of HSP70” (J Med Chem, 2016)

Each compound was assayed against Heat shock cognate 71 kDa protein (Homo sapiens, UniProt P11142) (assay: Binding affinity to human truncated HSC70 NBD (1 to 381 residues) by SPR analysis). Details: read-out: Kd.
In short: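 Human HSC70-NBD (residues 1-381) amine-coupled to a CM5 chip to ~5000 RU, with 750 µM ADP present during coupling. Running buffer PBS pH 7.4 with 0.05% Tween20 and 5% DMSO. Eight-point dose response over 50–2000, 5–200 or 0.0625–2.5 µM. Flow 30 µL/min, 60 s injection, 120 s dissociation, no regeneration, unmodified reference cell. KD taken from equilibrium binding curves fitted to a 1:1 model. Geometric mean ± SEM, n≥3.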

Chain of Heat shock cognate 71 kDa protein (P11142 whole entry, the tested form may be a part): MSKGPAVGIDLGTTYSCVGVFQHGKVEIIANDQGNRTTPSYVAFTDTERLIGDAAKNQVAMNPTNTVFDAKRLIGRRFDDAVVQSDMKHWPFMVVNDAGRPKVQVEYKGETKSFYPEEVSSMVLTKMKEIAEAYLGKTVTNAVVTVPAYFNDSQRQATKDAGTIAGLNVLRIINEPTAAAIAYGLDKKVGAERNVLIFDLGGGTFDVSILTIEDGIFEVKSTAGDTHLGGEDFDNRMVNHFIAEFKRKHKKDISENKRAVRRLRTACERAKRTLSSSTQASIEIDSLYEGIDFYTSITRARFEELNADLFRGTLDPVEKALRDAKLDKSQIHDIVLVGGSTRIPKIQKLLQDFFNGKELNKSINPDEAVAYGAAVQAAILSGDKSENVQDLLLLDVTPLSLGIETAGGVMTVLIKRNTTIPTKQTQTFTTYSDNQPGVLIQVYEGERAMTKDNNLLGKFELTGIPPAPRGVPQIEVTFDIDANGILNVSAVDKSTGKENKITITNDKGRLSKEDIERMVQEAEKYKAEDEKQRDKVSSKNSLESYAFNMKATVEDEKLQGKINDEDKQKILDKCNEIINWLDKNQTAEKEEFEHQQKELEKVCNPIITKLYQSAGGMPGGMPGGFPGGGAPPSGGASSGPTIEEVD

Row | SMILES | Kd [µM]
1 | Cc1ccc(CNc2nc3c(N)ncnc3n2[C@@H]2O[C@H](CO)[C@@H](O)[C@H]2O)cc1 | 0.3
2 | Nc1ncnc2c1nc(NCc1ccc(Cl)cc1)n2[C@@H]1O[C@H](CO)[C@@H](O)[C@H]1O | 0.28
3 | COc1nc2c(N)ncnc2n1[C@@H]1O[C@H](CO)[C@@H](O)[C@H]1O | > 1000
4 | Nc1ncnc2c1nc(NCc1ccc(F)cc1)n2[C@@H]1O[C@H](CO)[C@@H](O)[C@H]1O | 0.46
5 | CNc1c(C(N)=O)c2c(N)ncnc2n1[C@@H]1O[C@H](CO)[C@@H](O)[C@H]1O | 30
6 | N#Cc1c(NCc2ccccc2)n([C@@H]2O[C@H](CO)[C@@H](O)[C@H]2O)c2ncnc(N)c12 | 2.8
7 | CN(C)c1nc2c(N)ncnc2n1[C@@H]1O[C@H](CO)[C@@H](O)[C@H]1O | > 1000
8 | CNc1c(C#N)c2c(N)ncnc2n1[C@@H]1O[C@H](CO)[C@@H](O)[C@H]1O | 3.3
9 | CNc1nc2c(N)ncnc2n1[C@@H]1O[C@H](C)[C@@H](O)[C@H]1O | 27
10 | CNc1nc2c(N)ncnc2n1[C@@H]1O[C@H](CO)[C@@H](O)[C@H]1O | 17
11 | Nc1ncnc2c1nc(NCc1ccccc1)n2[C@@H]1O[C@H](CO)[C@@H](O)[C@H]1O | 1.4
12 | Nc1ncnc2c1nc(NCc1ccc3ncccc3c1)n2[C@@H]1O[C@H](CO)[C@@H](O)[C@H]1O | 0.72
13 | Nc1ncnc2c1nc(N)n2[C@@H]1O[C@H](CO)[C@@H](O)[C@H]1O | 7
14 | Nc1ncnc2c1nc(NCc1ccc(Cl)c(Cl)c1)n2[C@@H]1O[C@H](CO)[C@@H](O)[C@H]1O | 3.5
15 | C[C@H]1O[C@@H](n2cnc3c(N)ncnc32)[C@H](O)[C@@H]1O [5'-Deoxyadenosine] | 130
16 | Nc1ncnc2c1ncn2[C@@H]1O[C@H](COP(=O)(O)OP(=O)(O)O)[C@@H](O)[C@H]1O [ADENOSINE DIPHOSPHATE] | 0.32
17 | Nc1ncnc2c1ncn2[C@@H]1O[C@H](CO)[C@@H](O)[C@H]1O [ADENOSINE] | 110

Same assay, conditions: read-out: pKd (converted)

Row | SMILES | Kd [µM]
18 | NC(=O)c1cn([C@@H]2O[C@H](CO)[C@@H](O)[C@H]2O)c2ncnc(N)c12 [SANGIVAMYCIN] | 3.24
19 | N#Cc1cn([C@@H]2O[C@H](CO)[C@@H](O)[C@H]2O)c2ncnc(N)c12 [TOYOCAMYCIN] | 91.2
20 | Nc1ncnc2c1ccn2[C@@H]1O[C@H](CO)[C@@H](O)[C@H]1O [TUBERCIDIN] | 28.2
